The source of these data is ChEMBL document CHEMBL1128331, “New antianginal nitro esters with reduced hypotensive activity. Synthesis and pharmacological evaluation of 3-[(nitrooxy)alkyl]-2H-1,3-benzoxazin-4(3H)-ones” (J Med Chem, 1995).

Data set [1] in a line: Partition coefficient (logP). Format: physicochemical. Conditions: octanol/water.
The species named for data set [2] is Oryctolagus cuniculus. Nature of the data set: Vasorelaxation activity in the isolated endothelium-denuded rabbit aorta. It counts as functional. An outline of the steps:
(§1)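 Endothelium-denuded rabbit aortic strips, precontracted to a stable plateau, then given increasing concentrations cumulatively in the organ chamber; IC50 calculated from the concentration-response curves.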

Data set [3] deals with Rattus norvegicus. In words: Concentration required to reduce mean arterial blood pressure in rat after intravenous administration. Format: functional. The conditions noted are these: Artery. In short, it runs like this:
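Male Sprague-Dawley rats (350-400 g), urethane 1.25 g/kg ip, tracheal cannula. Carotid catheter records mean arterial pressure continuously; heart rate taken from the pressure wave. Dosing through femoral vein, 1 mL/kg over 20 s. Change expressed as percent of basal; ED20 (dose giving 20% MABP fall) taken from the dose-response curve.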

For data set [4], the species on record is Rattus norvegicus. In words: Inhibition of vasopressin-induced ECG changes in rat. It counts as functional. An outline of the steps: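 Urethane-anesthetized (1.25 g/kg ip) male Sprague-Dawley rats, lead II ECG. Arg8-vasopressin 1 IU/kg iv (1 mL/kg over 20 s) given 10 min after iv drug or vehicle (GTN 1 min before). T-wave rise measured in mV. 8 rats per dose; percent inhibition against mean control; ED50 from dose-effect regression line.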

The species entered for data set [5] is Rattus norvegicus. In words: Selectivity index as the ratio of doses requires to induce a reduction in MABP and that required to prevent ECG changes. Format: functional. In short, it runs like this: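 Ratio of the iv ED20 for a 20% fall in mean arterial pressure to the iv ED50 for preventing ECG changes, both measured in urethane-anesthetized rats.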
The species named for data set [6] is Oryctolagus cuniculus. In words: Compound was tested for vasorelaxation activity in the isolated endothelium-denuded rabbit aorta. Format: functional. An outline of the steps:
as §1

For data set [7], the system named is Rattus norvegicus. Nature of the data set: Inhibition of methacholine-induced ECG changes in the anesthetized rat after intravenous administration. It counts as functional. An outline of the steps: (§2)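 Urethane-anesthetized male Sprague-Dawley rats, lead II ECG. Methacholine 8.0 µg in 0.02 mL over 1 s delivered into coronary arteries via a tube passed through the right carotid artery into the coronary ostia; S-T elevation measured in mV. Injection repeated at intervals after a single iv or oral dose. Five rats per dose; percent inhibition over basal; ED50.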

For data set [8], the system named is Rattus norvegicus. Nature of the data set: Inhibition of methacholine-induced ECG changes in the anesthetized rat after oral administration. It counts as functional. An outline of the steps:
as §2

In data set [1], `O=C1c2cc([N+](=O)[O-])ccc2OCN1CCO[N+](=O)[O-]` registered a logP of 1.57. In the data set listed under Oryctolagus cuniculus [2], this compound yielded an IC50 of 21 nM. This compound gave an ED20 with Rattus norvegicus [3] of 0.076 mg/kg. In the data set listed under Rattus norvegicus [4], it took a dose of 0.064 mg/kg to reach the 50% effect level (ED50). Also, the Selectivity index in the data set listed under Rattus norvegicus [5] is 1.2.

In turn, `O=C1c2ccc(C(F)(F)F)cc2OCN1CCO[N+](=O)[O-]` returned a logP in data set [1] of 2.73. In the data set filed under Oryctolagus cuniculus [6], this compound registered an IC50 of 220 nM. The ED20 in the data set on Rattus norvegicus [3] was greater than 0.3 mg/kg. For the same compound, the ED50 in the data set on Rattus norvegicus [7] is 0.082 mg/kg; in the data set with Rattus norvegicus [8], greater than 0.3 mg/kg; in the data set filed under Rattus norvegicus [4], 0.0015 mg/kg. Further, the Selectivity index in the data set listed under Rattus norvegicus [5] was 200.

`CN(C)/C=N/c1ccc2c(c1)C(=O)N(CCO[N+](=O)[O-])CO2`: in the data set listed under Oryctolagus cuniculus [2], the IC50 came to 640 nM. Further, the ED20 in the data set with Rattus norvegicus [3] came to 1.27 mg/kg. In addition, the ED50 in the data set on Rattus norvegicus [7] is 0.0171 mg/kg; with Rattus norvegicus [8], greater than 0.3 mg/kg. The Selectivity index in the data set listed under Rattus norvegicus [5] was 131.

Consider `O=C1c2ccccc2OCN1CCCCCO[N+](=O)[O-]`, for which half-maximal inhibition in the data set filed under Oryctolagus cuniculus [2] (IC50) required 98 nM. The compound also showed an ED20 in the data set with Rattus norvegicus [3] of 0.73 mg/kg. In the data set filed under Rattus norvegicus [5], the Selectivity index is 13.

Regarding `O=C1c2ccccc2OCN1CCCO[N+](=O)[O-]`, in the data set filed under Oryctolagus cuniculus [2], half-maximal inhibition (IC50) required 77 nM. In addition, in the data set with Rattus norvegicus [7], the 50% effect level (ED50) was put at a dose of 0.001 mg/kg.

For the compound `Cc1cccc2c1OCN(CCO[N+](=O)[O-])C2=O`, the IC50 in the data set listed under Oryctolagus cuniculus [2] worked out at 360 nM. For the same compound, the ED20 in the data set with Rattus norvegicus [3] was 0.88 mg/kg. In the data set listed under Rattus norvegicus [4], this compound showed an ED50 of 0.0582 mg/kg. In the data set filed under Rattus norvegicus [5], the Selectivity index was 15.

The compound `O=C1c2cc(Cl)ccc2OCN1CCO[N+](=O)[O-]` showed a logP in data set [1] of 2.56. This compound displayed an IC50 in the data set listed under Oryctolagus cuniculus [2] of 37 nM. In addition, the ED20 in the data set on Rattus norvegicus [3] was 0.088 mg/kg. Also, the 50% effect level in the data set listed under Rattus norvegicus [4] (ED50) was put at a dose of 0.107 mg/kg. Besides, in the data set listed under Rattus norvegicus [5], the Selectivity index worked out at 0.87.

On to `O=C1c2ccc(Cl)cc2OCN1CCO[N+](=O)[O-]`, for which the logP in data set [1] amounted to 2.56. Also, the IC50 in the data set listed under Oryctolagus cuniculus [2] is 70 nM. Also, the ED20 in the data set on Rattus norvegicus [3] amounted to 0.79 mg/kg. The Selectivity index in the data set listed under Rattus norvegicus [5] was 72.

As to `Cc1cccc2c1C(=O)N(CCO[N+](=O)[O-])CO2`, in the data set filed under Oryctolagus cuniculus [2], the IC50 is 125 nM. The compound also returned an ED20 in the data set on Rattus norvegicus [3] of 0.3 mg/kg. The ED50 is greater than 0.01 mg/kg in the data set with Rattus norvegicus [7] and 0.0046 mg/kg in the data set listed under Rattus norvegicus [4]. In addition, in the data set filed under Rattus norvegicus [5], the Selectivity index was found to be 65.

`Cc1ccc2c(c1)OCN(CCO[N+](=O)[O-])C2=O` returned a logP in data set [1] of 2.41. For the same compound, it took 110 nM to reach half-maximal inhibition in the data set filed under Oryctolagus cuniculus [2] (IC50). In the data set on Rattus norvegicus [3], the ED20 was 0.22 mg/kg. The Selectivity index in the data set listed under Rattus norvegicus [5] is given as 17.5.

`N#Cc1ccc2c(c1)C(=O)N(CCO[N+](=O)[O-])CO2` returned a logP in data set [1] of 1.28. Besides, it took 71 nM to reach half-maximal inhibition in the data set listed under Oryctolagus cuniculus [2] (IC50). For the same compound, the ED20 in the data set with Rattus norvegicus [3] was greater than 0.3 mg/kg. Moreover, the Selectivity index in the data set listed under Rattus norvegicus [5] is 26.

In the case of `COc1ccc2c(c1)C(=O)N(CCO[N+](=O)[O-])CO2`, the logP in data set [1] worked out at 1.83. The compound further returned an IC50 in the data set listed under Oryctolagus cuniculus [2] of 230 nM. In the data set with Rattus norvegicus [3], this compound had an ED20 greater than 1 mg/kg. Also, the figures for the ED50 with Rattus norvegicus [7], in the data set with Rattus norvegicus [8] and in the data set listed under Rattus norvegicus [4] were 0.013 mg/kg, 0.1 mg/kg and 0.0051 mg/kg, respectively. For the same compound, the Selectivity index in the data set filed under Rattus norvegicus [5] worked out at 421.

Turning to `Cc1ccc2c(c1)C(=O)N(CCO[N+](=O)[O-])CO2`, in data set [1], the logP was 2.41. The same compound displayed an IC50 in the data set listed under Oryctolagus cuniculus [2] of 35 nM. Further, the ED20 in the data set with Rattus norvegicus [3] was 0.037 mg/kg. Besides, the ED50 with Rattus norvegicus [7] was 0.00041 mg/kg; in the data set on Rattus norvegicus [8], 0.142 mg/kg; in the data set listed under Rattus norvegicus [4], 0.006 mg/kg. Also, the Selectivity index in the data set filed under Rattus norvegicus [5] is reported as 8.6.

`COc1ccc2c(c1)OCN(CCO[N+](=O)[O-])C2=O` displayed a logP in data set [1] of 1.83. In the data set listed under Oryctolagus cuniculus [2], this compound came in with an IC50 of 47 nM. For the same compound, in the data set on Rattus norvegicus [3], the ED20 worked out at 0.29 mg/kg. Further, the values for the ED50 in the data set with Rattus norvegicus [7], in the data set with Rattus norvegicus [8] and in the data set filed under Rattus norvegicus [4] were greater than 0.01 mg/kg, greater than 0.3 mg/kg and 0.002 mg/kg, respectively. Further, in the data set filed under Rattus norvegicus [5], the Selectivity index is given as 147.

As for `O=C(NCCO[N+](=O)[O-])c1cccnc1` [NICORANDIL], the ED20 with Rattus norvegicus [3] was determined as 0.16 mg/kg. Further, the ED50 came to 0.047 mg/kg in the data set with Rattus norvegicus [7], 3 mg/kg in the data set with Rattus norvegicus [8] and 0.94 mg/kg in the data set listed under Rattus norvegicus [4].

For `O=[N+]([O-])OCC(CO[N+](=O)[O-])O[N+](=O)[O-]` [NITROGLYCERIN], the IC50 in the data set listed under Oryctolagus cuniculus [2] is 16 nM. In addition, the ED20 with Rattus norvegicus [3] was determined as 0.0054 mg/kg. Besides, the ED50 amounted to 0.036 mg/kg in the data set on Rattus norvegicus [7] and 0.545 mg/kg in the data set listed under Rattus norvegicus [4]. The Selectivity index in the data set listed under Rattus norvegicus [5] was found to be 0.01.

For the compound `O=C1c2ccccc2OCN1CCO[N+](=O)[O-]` [SINITRODIL], in data set [1], the logP was 1.85. The compound also gave a half-maximal inhibitory concentration (IC50) in the data set listed under Oryctolagus cuniculus [2] of 94 nM. This compound gave an ED20 in the data set with Rattus norvegicus [3] of 0.19 mg/kg. In addition, the ED50 in the data set on Rattus norvegicus [8] came to 0.118 mg/kg; in the data set filed under Rattus norvegicus [4], 0.0021 mg/kg. Also, the Selectivity index in the data set listed under Rattus norvegicus [5] is on record as 90.
